Laboratory results from ChEMBL document CHEMBL3525931, “Stereoselective interaction of pantoprazole with ABCG2. II. In vitro flux analysis” (Drug Metab Dispos, 2012).

Columns and labels:
[1] = molecular target: T1, Broad substrate specificity ATP-binding cassette transporter ABCG2 (Rattus norvegicus, UniProt Q80W57); assay: Observed permeability in MDCK2 cells expressing rat ABCG2 assessed as ABCG2-mediated basolateral to apical transport at 50 uM after 0.5 to 1 hrs by HPLC method; type: ADME, cell-based; details: mdck-ii
T1 sequence (Q80W57 whole entry): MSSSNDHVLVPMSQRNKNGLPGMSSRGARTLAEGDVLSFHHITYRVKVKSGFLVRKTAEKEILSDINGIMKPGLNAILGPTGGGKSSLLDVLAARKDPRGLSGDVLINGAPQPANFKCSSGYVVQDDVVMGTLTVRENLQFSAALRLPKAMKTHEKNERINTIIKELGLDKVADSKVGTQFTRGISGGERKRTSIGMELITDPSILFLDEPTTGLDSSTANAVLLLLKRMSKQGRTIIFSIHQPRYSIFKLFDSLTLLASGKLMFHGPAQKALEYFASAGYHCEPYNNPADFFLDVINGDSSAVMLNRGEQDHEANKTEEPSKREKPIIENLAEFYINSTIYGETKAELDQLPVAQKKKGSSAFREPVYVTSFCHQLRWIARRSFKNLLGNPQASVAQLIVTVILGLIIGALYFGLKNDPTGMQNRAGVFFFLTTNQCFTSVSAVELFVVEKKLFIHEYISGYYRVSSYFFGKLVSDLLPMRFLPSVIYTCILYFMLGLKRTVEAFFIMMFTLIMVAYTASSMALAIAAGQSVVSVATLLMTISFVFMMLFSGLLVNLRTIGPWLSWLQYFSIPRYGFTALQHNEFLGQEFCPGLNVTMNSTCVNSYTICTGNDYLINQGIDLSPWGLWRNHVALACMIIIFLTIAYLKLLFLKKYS
Summary of the method: (§1)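 rAbcg2-transfected MDCKII monolayers seeded at 1.0×10^6 cells/well on 3.0-μm filters, grown 4 days to TEER >200 Ω·cm². Serum-free Opti-MEM I on both sides. Individual PAN isomer plus 0.2 μCi/ml [3H]mannitol loaded basolaterally, 37°C, 5% CO2. Receiver sampled at 0.5 and 1 h, PAN quantified by HPLC-UV 290 nm. P_obs = initial transfer rate/(area × initial donor concentration). Mean ± S.D., n = 3.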

[2] = Asymmetry efflux ratio in MDCK2 cells assessed as drug transport ratio at 200 uM after 0.5 to 1 hrs by HPLC method; type: ADME, cell-based, Canis lupus familiaris, MDCK-II; details: dog, MDCK
Summary of the method: (§2)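 Mock (empty pcDNA3.1) or rat Abcg2/human ABCG2-transfected MDCKII, G418-selected, seeded on 3.0-μm Transwell filters at 1.0×10^6 cells/well, grown 4 days to TEER >200 Ω·cm². Single isomer loaded apical or basolateral in serum-free Opti-MEM I with 0.2 μCi/ml [3H]mannitol, 37°C 5% CO2. Receiver sampled at 0.5 and 1 h. Quantified by HPLC-UV 290 nm. Permeability = initial rate/(area × donor concentration). Efflux ratio = B→A rate / A→B rate. n = 3, mean ± S.D.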

ABCG2 [3] = molecular target: T2, ABCG2 (Rattus norvegicus, UniProt Q80W57); assay: Asymmetry efflux ratio in MDCK2 cells expressing rat ABCG2 assessed as ABCG2-mediated drug transport ratio at 50 uM after 0.5 to 1 hrs by HPLC method; type: ADME, cell-based; summary of the method: as §2
T2 sequence (Q80W57 whole entry): T1 sequence (Q80W57 whole entry)

[4] = molecular target: T1, Broad substrate specificity ATP-binding cassette transporter ABCG2; assay: Observed permeability in MDCK2 cells expressing rat ABCG2 assessed as ABCG2-mediated basolateral to apical transport at 30 uM after 0.5 to 1 hrs by HPLC method; type: ADME, cell-based; details: mdck-ii; summary of the method: as §1
[5] = Observed permeability in MDCK2 cells assessed as basolateral to apical transport at 30 uM after 0.5 to 1 hrs by HPLC method; type: ADME, cell-based, Canis lupus familiaris; details: dog, mdck-ii; summary of the method: as §2
[6] = Observed permeability in MDCK2 cells assessed as apical to basolateral transport at 200 uM after 0.5 to 1 hrs by HPLC method; type: ADME, cell-based, Canis lupus familiaris; details: dog, mdck-ii; summary of the method: as §2
[7] = Observed permeability in MDCK2 cells assessed as apical to basolateral transport at 50 uM after 0.5 to 1 hrs by HPLC method; type: ADME, cell-based, Canis lupus familiaris; details: dog, mdck-ii; summary of the method: as §2
[8] = Asymmetry efflux ratio in MDCK2 cells assessed as drug transport ratio at 50 uM after 0.5 to 1 hrs by HPLC method; type: ADME, cell-based, Canis lupus familiaris, MDCK-II; details: dog, MDCK; summary of the method: as §2
[9] = molecular target: T3, Broad substrate specificity ATP-binding cassette transporter ABCG2 (Homo sapiens, UniProt Q9UNQ0); assay: Observed permeability in MDCK2 cells expressing human ABCG2 assessed as ABCG2-mediated basolateral to apical transport at 10 uM after 0.5 to 1 hrs by HPLC method; type: ADME, cell-based; details: mdck-ii; summary of the method: as §2
T3 sequence (Q9UNQ0 whole entry): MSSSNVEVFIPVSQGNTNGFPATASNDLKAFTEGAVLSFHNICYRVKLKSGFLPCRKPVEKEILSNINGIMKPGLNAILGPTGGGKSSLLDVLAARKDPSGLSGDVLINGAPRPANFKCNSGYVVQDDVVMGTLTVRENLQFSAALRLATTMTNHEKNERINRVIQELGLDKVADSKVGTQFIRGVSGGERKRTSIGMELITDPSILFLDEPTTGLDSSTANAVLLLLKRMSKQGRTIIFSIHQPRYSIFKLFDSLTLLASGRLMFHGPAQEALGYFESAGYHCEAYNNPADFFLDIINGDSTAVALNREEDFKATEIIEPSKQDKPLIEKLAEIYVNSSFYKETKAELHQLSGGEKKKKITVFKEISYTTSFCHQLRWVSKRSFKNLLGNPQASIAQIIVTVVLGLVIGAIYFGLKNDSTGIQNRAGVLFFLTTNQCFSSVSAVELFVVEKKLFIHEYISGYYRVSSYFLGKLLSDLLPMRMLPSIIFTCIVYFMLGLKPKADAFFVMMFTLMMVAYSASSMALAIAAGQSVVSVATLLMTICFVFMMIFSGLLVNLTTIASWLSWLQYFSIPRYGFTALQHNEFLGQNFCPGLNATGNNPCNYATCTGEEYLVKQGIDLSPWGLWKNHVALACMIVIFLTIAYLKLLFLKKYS

[10] = Asymmetry efflux ratio in MDCK2 cells assessed as drug transport ratio at 3 uM after 0.5 to 1 hrs by HPLC method; type: ADME, cell-based, Canis lupus familiaris, MDCK-II; details: dog, MDCK; summary of the method: as §2
[11] = molecular target: T3, Broad substrate specificity ATP-binding cassette transporter ABCG2; assay: Observed permeability in MDCK2 cells expressing human ABCG2 assessed as ABCG2-mediated basolateral to apical transport at 50 uM after 0.5 to 1 hrs by HPLC method; type: ADME, cell-based; details: mdck-ii; summary of the method: as §2
[12] = molecular target: T3, Broad substrate specificity ATP-binding cassette transporter ABCG2; assay: Observed permeability in MDCK2 cells expressing human ABCG2 assessed as ABCG2-mediated apical to basolateral transport at 3 uM after 0.5 to 1 hrs by HPLC method; type: ADME, cell-based; details: mdck-ii; summary of the method: as §2
ABCG2 [13] = molecular target: T2, ABCG2; assay: Asymmetry efflux ratio in MDCK2 cells expressing rat ABCG2 assessed as ABCG2-mediated drug transport ratio at 30 uM after 0.5 to 1 hrs by HPLC method; type: ADME, cell-based; summary of the method: as §2
[14] = molecular target: T1, Broad substrate specificity ATP-binding cassette transporter ABCG2; assay: Observed permeability in MDCK2 cells expressing rat ABCG2 assessed as ABCG2-mediated basolateral to apical transport at 3 uM after 0.5 to 1 hrs by HPLC method; type: ADME, cell-based; details: mdck-ii; summary of the method: as §2
[15] = Observed permeability in MDCK2 cells assessed as apical to basolateral transport at 10 uM after 0.5 to 1 hrs by HPLC method; type: ADME, cell-based, Canis lupus familiaris; details: dog, mdck-ii; summary of the method: as §2
[16] = molecular target: T1, Broad substrate specificity ATP-binding cassette transporter ABCG2; assay: Observed permeability in MDCK2 cells expressing rat ABCG2 assessed as ABCG2-mediated apical to basolateral transport at 200 uM after 0.5 to 1 hrs by HPLC method; type: ADME, cell-based; details: mdck-ii; summary of the method: as §2

Row | Papp [1] | efflux ratio at 200 µM [2] | efflux ratio at 50 µM (ABCG2 [3]) | Papp [4] | Papp [5] | Papp [6] | Papp [7] | efflux ratio at 50 µM [8] | Papp [9] | efflux ratio at 3 µM [10] | Papp [11] | Papp [12] | efflux ratio at 30 µM (ABCG2 [13]) | Papp [14] | Papp [15] | Papp [16] | Structure (SMILES)
1 | 137 uL/hr/cm2 | 0.99 | 1.26 | 151 uL/hr/cm2 | 123 uL/hr/cm2 | 130 uL/hr/cm2 | 121 uL/hr/cm2 | 1.04 | 255 uL/hr/cm2 | 1.01 | 156 uL/hr/cm2 | 16.9 uL/hr/cm2 | 1.63 | 253 uL/hr/cm2 | 123 uL/hr/cm2 | 127 uL/hr/cm2 | COc1ccnc(C[S@+]([O-])c2nc3cc(OC(F)F)ccc3[nH]2)c1OC
2 | 194 uL/hr/cm2 | 0.98 | 2.46 | 206 uL/hr/cm2 | 116 uL/hr/cm2 | 142 uL/hr/cm2 | 123 uL/hr/cm2 | 1.09 | 246 uL/hr/cm2 | 1.01 | 195 uL/hr/cm2 | 30 uL/hr/cm2 | 6.16 | 238 uL/hr/cm2 | 114 uL/hr/cm2 | 126 uL/hr/cm2 | COc1ccnc(C[S@@+]([O-])c2nc3cc(OC(F)F)ccc3[nH]2)c1OC
